Experimental data pooled from the literature.
Each line is one published result; the experiments were not run side by side.
Target: Wee1-like protein kinase (WEE1, Homo sapiens, UniProt P30291)

| SMILES | assay | setting | remaining binding |
| --- | --- | --- | --- |
| CCN1CCN(Cc2ccc(C(=O)Nc3ccc(C)c(Oc4ccc5c(c4)CC(=O)N5)c3)cc2C(F)(F)F)CC1 | binding, competition with immobilised ligand | 1 µM | 100% |
| Cc1cnn2ncc(-c3ccnc(N(C)C)n3)c2c1 | binding | 1 µM | 100% |
| O=C1CCc2cc(Nc3cc(OC4CCOCC4)c([N+](=O)[O-])cc3Cl)ccc2N1 | cell-free assay, competition with immobilised ligand | 1 µM | 99% |
| N[C@H]1CCN(c2nccc(-c3cnn4ncccc34)n2)C1 | binding | 1 µM | 68% |
| FC(F)(F)Oc1cccc(-c2cnc3ccc(-c4ccncc4)nn23)c1 | binding, competition with immobilised ligand | 5 µM | 90% |
| CN1CCN(c2cnc3c(C4CCN(C(=O)c5ccc(OC(F)(F)F)cc5N)CC4)ncnc3c2)CC1 | cell-free assay, competition with immobilised ligand | 1 µM | 96% |
| CN(C)c1nccc(-c2cnn3ncccc23)n1 | binding | 1 µM | 80% |
| C=CC(=O)N1CCC(C(=O)NCC(=O)N2CCN(c3nc(-c4cnc(N)nc4C(F)F)nc(N4CCOCC4)n3)CC2)CC1 | binding, competition with immobilised ligand | 1 µM | 89% |
| C[C@H]1CCN(c2nccc(-c3cnn4ncccc34)n2)C1 | binding | 1 µM | 100% |
| C[C@@H](c1ccc(-n2cnc3c(N)ncnc32)cc1)N1CCc2nn(C)c(Cc3ccccc3)c2C1=O | binding, competition with immobilised ligand | 0.1 µM | 85% |
| c1cncc(-c2cccc(Nc3nccc(NC4CCCCC4)n3)c2)c1 | binding, competition with immobilised ligand | 10 µM | 90% |
| CN(C)c1nccc(-c2cnc3ncccn23)n1 | binding | 1 µM | 100% |
| Cc1cnc(Nc2ccc(C(=O)N3CCC(N4CCCC4)CC3)cc2)nc1-c1cc2ccccc2s1 | binding, competition with immobilised ligand | 1 µM | 4.2% |
| CN(c1ccnc(CNc2nc(Nc3ccc4c(c3)CC(=O)N4)ncc2C(F)(F)F)n1)S(C)(=O)=O | cell-free assay, competition with immobilised ligand | 1 µM | 13% |
| O=C(Nc1c[nH]nc1C(=O)NC1CCNCC1)c1cc(F)cc(F)c1 | binding, competition with immobilised ligand | 1 µM | 100% |
| COc1cnc(Nc2cccc(S(N)(=O)=O)c2)nc1N1CCN(c2ccccc2)C(=O)C1 | binding, competition with immobilised ligand | 1 µM | 98% |
| Cn1nc(C(=O)NCc2ccc(C(=O)O)cc2)cc1-c1ccc2[nH]ccc2c1 | cell-free assay, competition with immobilised ligand | 0.1 µM | 100% |
| O=C(c1ccc(Nc2nccc(-c3cc4ccccc4s3)n2)cc1)N1CCC(N2CCCC2)CC1 | binding, competition with immobilised ligand | 1 µM | 83% |
| Cc1nccc(COC(=O)N2C[C@@H]3[C@@H](CNC(=O)c4ccc5[nH]nnc5c4)[C@@H]3C2)n1 | cell-free assay, competition with immobilised ligand | 1 µM | 100% |
| COc1ccnn2ncc(-c3ccnc(N(C)C)n3)c12 | binding | 1 µM | 100% |
| O=C(O)[C@@H]1[C@@H](Cn2nnc3ccccc3c2=O)CC[C@H]1C(=O)c1ccc(OCCC2CCOCC2)cc1 | cell-free assay, competition with immobilised ligand | 1 µM | 93% |
| O=C(NCCCN1CCOCC1)c1ccc(Nc2nccc(-c3cc4ccccc4s3)n2)cc1 | binding, competition with immobilised ligand | 1 µM | 67% |
